Experimental data from different studies.
Protocols differ between the studies behind these lines.
Target: G protein-coupled receptor kinase 3 (GRK3, Homo sapiens, UniProt P35626)
Residues used in one study (P35626 1-688): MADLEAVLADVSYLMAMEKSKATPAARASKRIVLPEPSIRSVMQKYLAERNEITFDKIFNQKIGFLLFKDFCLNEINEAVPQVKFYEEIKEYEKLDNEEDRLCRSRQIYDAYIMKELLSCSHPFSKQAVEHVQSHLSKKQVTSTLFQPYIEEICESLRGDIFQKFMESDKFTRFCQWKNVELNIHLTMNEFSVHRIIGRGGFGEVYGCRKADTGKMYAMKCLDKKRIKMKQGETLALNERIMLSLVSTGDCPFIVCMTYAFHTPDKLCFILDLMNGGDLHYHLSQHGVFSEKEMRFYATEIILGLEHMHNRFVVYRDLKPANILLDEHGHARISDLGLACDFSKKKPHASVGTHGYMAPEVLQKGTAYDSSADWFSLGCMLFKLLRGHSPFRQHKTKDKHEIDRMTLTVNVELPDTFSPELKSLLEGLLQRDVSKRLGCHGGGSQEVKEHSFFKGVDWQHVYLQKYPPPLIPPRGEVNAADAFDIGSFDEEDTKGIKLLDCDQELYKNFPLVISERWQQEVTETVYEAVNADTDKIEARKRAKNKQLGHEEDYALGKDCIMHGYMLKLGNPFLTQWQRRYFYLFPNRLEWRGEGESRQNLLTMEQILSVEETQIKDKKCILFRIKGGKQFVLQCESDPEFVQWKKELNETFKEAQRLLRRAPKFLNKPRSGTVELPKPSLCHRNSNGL

| SMILES | test | conditions | endpoint | value |
| --- | --- | --- | --- | --- |
| Cc1ccc(C(=O)NCc2ccsc2)cc1C#Cc1cn(C(C)C)c2ncnc(N)c12 | enzyme activity, inhibitor | 1 µM | activity vs control | 105% |
| CCCOc1ccc([C@@H]2[C@@H](C(=O)O)[C@H](c3ccc4c(c3)OCO4)CN2CC(=O)Nc2c(CC)cccc2CC)cc1 | cell-free assay, competition with immobilised ligand | 1 µM | remaining binding | 100% |
| Cc1sc(C(=O)NC2COC2)cc1-n1cc(NC(=O)Nc2c(F)cccc2Cl)cn1 | enzyme activity, inhibitor | 10 µM | remaining activity | 107% |
| CS(=O)(=O)N1CCCC(NC(=O)[C@H](CCC2CCCCC2)NC(=O)c2ccc(CNC(=O)c3cnc4ccccn34)cc2)C1 (some centres unmarked) | cell-free assay, competition with immobilised ligand | 0.1 µM | remaining binding | 100% |
| COc1cc2ncnc(Nc3ccc(Oc4ccccc4)cc3C)c2cc1OC | enzyme activity, inhibitor | 1 µM | inhibition | 1% |
| COCCOc1nc(-c2ccc(Cl)nc2)nc2c1CN(C(=O)c1ncn3ccccc13)CC2 | cell-free assay, competition with immobilised ligand | 0.1 µM | remaining binding | 100% |
| Cn1c2c(Cl)c(Cl)ccc2c2cn[nH]c(=O)c21 | thermal stability, DSF | 10 µM | ΔTm | 0 °C |
| O=C(O)[C@H]1[C@H](Cn2nnc3ccccc3c2=O)CC[C@@H]1C(=O)c1ccc(OCCC2CCOCC2)cc1 | cell-free assay, competition with immobilised ligand | 1 µM | remaining binding | 100% |
| O=C1NC(=O)c2cc(Nc3ccc(F)cc3)c(Nc3ccc(F)cc3)cc21 | cell-free assay | 0.5 µM | remaining signal | 104% |
| CCC1(CC)NC(=O)c2c(c3ccc(Cl)c(Cl)c3n2C)C1C#N (centres unmarked) | thermal stability, DSF | 10 µM | ΔTm | 0.1 °C |
| CC(C)(C)c1nc(-c2cccc(NS(=O)(=O)c3c(F)cccc3F)c2F)c(-c2ccnc(N)n2)s1 | enzyme activity, inhibitor, radiometric | 1 µM | remaining activity | 86% |
| N#CC1c2c([nH]c3c(Cl)c(Cl)ccc23)C(=O)NC12CCCCC2 (racemic) | thermal stability, DSF | 10 µM | ΔTm | 0.7 °C |
| CC(C)(O)[C@H]1CC[C@H](Nc2ccc3ncc(-c4cccc(C(F)(F)F)c4)n3n2)CC1 | enzyme activity, inhibitor | 1 µM | remaining activity | 107% |
| CCOc1cc(-c2nncn2C)ccc1Nc1ncc2cc(C)nc(NCC(C)(C)C)c2n1 | enzyme activity, inhibitor, FRET | 1 µM | inhibition | < 15% |
| Cn1c2c(c3ccc(Cl)c(Cl)c31)C(C#N)C1(CCCCC1)NC2=O (racemic) | thermal stability, DSF | 10 µM | ΔTm | 0.4 °C |
| CCCS(=O)(=O)Nc1ccc(F)c(C(=O)c2c[nH]c3ncc(-c4ccc(Cl)cc4)cc23)c1F | enzyme activity, inhibitor | 1 µM | inhibition | < 10% |
| Cn1c2c(c3ccc(Cl)c(Cl)c31)C(C#N)C1(CCOCC1)NC2=O (centres unmarked) | thermal stability, DSF | 10 µM | ΔTm | 0 °C |
| COc1ccc2cc(OCC3(C(=O)O)CN(C(=O)c4ccc(F)cc4)C3)ccc2c1 | cell-free assay, competition with immobilised ligand | 1 µM | remaining binding | 67% |
| Cn1c2c(c3ccc(Cl)c(Cl)c31)C(C#N)C(C)(C)NC2=O (centres unmarked) | thermal stability, DSF | 10 µM | ΔTm | 0.6 °C |
| CS(=O)(=O)c1cc(C2(NC(=O)c3cncc4c3cnn4-c3ccc(F)cc3)CC2)ccn1 | cell-free assay, competition with immobilised ligand | 1 µM | remaining binding | 100% |
